Assay outcomes: PubChem BioAssay, several laboratories
HER2 expr 66K = inhibitors of human Her2 kinase expression; P04626; SKBR-3 HER2 protein level, AlphaScreen, 18-24 h; active compounds read low; HER2 level % of control, % at 10 µM; 65,000 compounds, 0.69% hits; AID 645;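 active = HER2 level under 5% of the carrier-only control; inconclusive = no clear call, values can overlap the other calls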;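 also: lower value means stronger loss of Her2 protein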
Target sequence (P04626 whole entry, looked up): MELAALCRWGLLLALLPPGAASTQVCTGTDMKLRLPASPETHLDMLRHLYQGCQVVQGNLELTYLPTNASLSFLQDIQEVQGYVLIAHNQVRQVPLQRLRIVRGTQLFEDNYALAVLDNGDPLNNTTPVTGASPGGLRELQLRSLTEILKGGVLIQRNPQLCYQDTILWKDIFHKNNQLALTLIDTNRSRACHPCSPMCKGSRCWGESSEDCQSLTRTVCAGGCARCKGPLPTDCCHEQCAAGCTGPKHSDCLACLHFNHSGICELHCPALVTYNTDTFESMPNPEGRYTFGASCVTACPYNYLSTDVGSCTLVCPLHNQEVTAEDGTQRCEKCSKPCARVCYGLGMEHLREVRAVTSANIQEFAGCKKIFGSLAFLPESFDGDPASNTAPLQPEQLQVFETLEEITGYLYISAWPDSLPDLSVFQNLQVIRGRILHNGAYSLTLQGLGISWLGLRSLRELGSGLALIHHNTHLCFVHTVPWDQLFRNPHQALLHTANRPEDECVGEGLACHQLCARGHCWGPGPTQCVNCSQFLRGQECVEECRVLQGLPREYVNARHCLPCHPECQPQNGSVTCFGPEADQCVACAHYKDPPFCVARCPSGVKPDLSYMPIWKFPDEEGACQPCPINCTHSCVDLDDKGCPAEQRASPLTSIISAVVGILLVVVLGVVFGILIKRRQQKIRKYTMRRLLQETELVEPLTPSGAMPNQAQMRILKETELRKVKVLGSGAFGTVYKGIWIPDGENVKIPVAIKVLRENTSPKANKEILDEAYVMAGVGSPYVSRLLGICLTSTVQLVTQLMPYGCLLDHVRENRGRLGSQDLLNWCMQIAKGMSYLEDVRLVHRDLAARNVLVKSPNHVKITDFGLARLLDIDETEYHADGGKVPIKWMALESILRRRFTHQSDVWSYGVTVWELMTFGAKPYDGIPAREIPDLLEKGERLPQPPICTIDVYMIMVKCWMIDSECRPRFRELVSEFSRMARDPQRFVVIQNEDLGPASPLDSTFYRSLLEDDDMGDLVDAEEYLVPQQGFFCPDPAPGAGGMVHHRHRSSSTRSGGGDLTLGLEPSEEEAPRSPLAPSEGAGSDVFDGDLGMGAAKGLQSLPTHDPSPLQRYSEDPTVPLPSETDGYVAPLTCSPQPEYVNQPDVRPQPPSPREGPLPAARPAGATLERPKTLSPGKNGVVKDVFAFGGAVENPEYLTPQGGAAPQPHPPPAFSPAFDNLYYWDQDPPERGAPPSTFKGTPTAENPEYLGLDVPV
Ec RNAP inh = inhibitors of Escherichia coli RNA polymerase; inhibition, %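 (tested at 10 µM)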; E. coli RNA polymerase, fluorescence transcription assay; P0A8V2; 62,000 compounds, 0.2% hits; in the data active = inhibition above about 20%
TNAP act mid DEA = human TNAP activation, intermediate phosphate acceptor | purified TNAP, CDP-star luminescence, 100 mM DEA, 30 min; active compounds read high; scale: 0 levamisole-inhibited, 1 vehicle-only enzyme | activation factor at 20 µM | 64,000 tested, under 10 active | AID 813;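 active = activation factor of at least 2 at 20 µM, relative to controls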
AP ELISA ortho = alternative pathway complement inhibition, orthogonal assay. Human serum alternative complement pathway, LPS-coated ELISA, C3 deposition; tested in compound mixtures. inhibition, % at 5 µM. 62,000 compounds, 0.08% hits;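 active = inhibition above 30% in each of the two pooled mixtures holding the compound, so the lower value exceeds 30%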
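Assay system: Human serum alternative complement pathway, C3 deposition on LPS-coated wells | Incubation: 1 h serum-compound exposure at 37 °C | Doses: 5 µM per compound in ten-compound mixtures | Read-out: Percent inhibition | Technique: ELISA with HRP anti-human C3 antibody, TMB substrate, absorbance 450 nm | Replication: Two pool placements per compound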
SKBR3 24h inh = SK-BR-3 proliferation inhibitors; AID 847; 41,000 compounds, 0.47% hits; viability, % at 10 µM; SK-BR-3 viability, CellTiter-Glo ATP luminescence, 24 h; active compounds read low;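 active = viability at or below the median of all test compounds minus 3 SD, in both replicates if run twice, cut at about 45% in these data; inconclusive = duplicate replicates that disagree with each other; inactive = viability above that cutoff in every replicate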
MMP-13 inhibitor = inhibitors of human MMP13; 65,000 compounds, 0.07% hits; inhibition, % at 4 µM; P45452; MMP-13 fTHP FRET cleavage, Mca fluorescence;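 active = inhibition above the mean of compound-free control plate wells plus 3 SD, cut at about 14% in these data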
Of the large screens only hits and unclear results are named; the others gave an inactive call. Shown are actives, neighbours in structure and some others; about 1.2% of the full set was active somewhere.

O=C(O)c1ccc2c3c(ncnc13)-c1ccccc1C2=O	HER2 expr 66K -16, SKBR3 24h inh 44
O=C(C1CC1)N1CCN=C1SCc1ccccc1Cl	none (no result: SKBR3 24h inh)
O=C(NCC(=O)N(CCc1ccccc1)C(C(=O)NC1CCCC1)c1cccnc1)c1ccco1 (centres undefined)	HER2 expr 66K -19
N#CC(C#N)=c1ccc2c(c1)NC1(CCCCC1)N=2	HER2 expr 66K -26
C1CCC(c2nn3c(-c4n[nH]c5c4CCC5)nnc3s2)CC1	none
COC(=O)CSc1nnc([C@H](Cc2ccccc2)NC(=O)OC(C)(C)C)o1	none
COc1ccc(N(Cc2cc(=O)[nH]c3ccccc23)C(=O)c2ccco2)cc1	SKBR3 24h inh 44
[N-]=[N+]=CC(=O)CC(c1ccccc1)N1C(=O)c2ccccc2C1=O (centres undefined)	HER2 expr 66K -28
COc1ccccc1NS(=O)(=O)c1ccc(OC)c(OC)c1	SKBR3 24h inh 29
Cc1ccc(SCCNC(=O)CN2C(=O)c3ccccc3S2(=O)=O)cc1	none
CC(C)Cc1[nH]c(=O)c(C#N)c2c1CCCC2	none (no result: AP ELISA ortho)
CCC(Sc1nc2cc3c(cc2c(=O)n1Cc1ccco1)OCO3)C(=O)Nc1cccc(OC)c1 (centres undefined)	HER2 expr 66K -17 (no result: SKBR3 24h inh)
Cc1n[nH]c(C)c1S(=O)(=O)N1CCN(C(=O)c2ccco2)CC1	none
O=C(CN1C(=O)C2C3C=CC(C3)C2C1=O)Nc1ccc2c(c1)OCCO2 (centres undefined)	SKBR3 24h inh 32
CCOC(=O)C1CCN(S(=O)(=O)c2c(C)n[nH]c2C)CC1	none (no result: SKBR3 24h inh)
Cc1cc2oc3c(c(=O)c2cc1C)C(c1cccc(Br)c1)N(Cc1ccco1)C3=O (centres undefined)	SKBR3 24h inh 42
COc1ccccc1N1CCN(C(c2cccs2)c2nnnn2C2CCCC2)CC1 (centres undefined)	HER2 expr 66K -30
COc1ccc(S(=O)(=O)NCC(=O)N(CC(=O)NCC2CCCO2)c2c(C)cccc2C)cc1 (centres undefined)	none
N#Cc1c(-c2ccco2)cc(-c2ccccn2)nc1N	HER2 expr 66K -1.2 (no result: Ec RNAP inh)
COC(=O)c1ccccc1OC(=O)c1ccc(Br)o1	none
CCN(CC)c1ccc2cc(-c3nc4ccccc4[nH]3)c(=O)oc2c1	SKBR3 24h inh 42
COc1ccc(NC(=O)CSc2nc(O)c(Cc3ccccc3)c(=O)[nH]2)cc1	none (no result: SKBR3 24h inh)
Cc1nnc(Sc2nc(Sc3nnc(C)s3)nc(N3CCN(C)CC3)n2)s1	HER2 expr 66K -33
CCN(CC)c1ccc(-c2nn3c(-c4n[nH]c5c4CCC5)nnc3s2)cc1	HER2 expr 66K -29, SKBR3 24h inh inconclusive
CC(C)Cn1c(=O)c(C(=O)Nc2ccncc2)c(O)c2ccccc21	HER2 expr 66K -13 (no result: Ec RNAP inh)
CCC(=O)Nc1ccc(C(=O)n2ccc(C)n2)cc1	AP ELISA ortho 35
CCOC(=O)c1cnn(CCOC(=O)Cc2cccs2)c1NC(=O)Cc1cccs1	none (no result: SKBR3 24h inh)
Cc1cc(C)nc(SC2=CS(=O)(=O)c3ccccc32)n1	none
CN(Cc1ccccc1)C(=O)CSc1nnc(-c2ccco2)n1-c1ccccc1	none (no result: SKBR3 24h inh)
CSCCC(C(=O)Nc1ccc2c(c1)OCO2)N1C(=O)c2ccccc2C1=O (centres undefined)	none
COC(=O)CS(=O)(=O)c1nnc([C@H](Cc2ccccc2)NC(=O)OC(C)(C)C)o1	HER2 expr 66K -17
CCC(Sc1nc2cc3c(cc2c(=O)n1Cc1ccco1)OCO3)C(=O)Nc1ccccc1OC (centres undefined)	none (no result: SKBR3 24h inh)
COc1ccc2c(c1)N(C)C(=O)CC(c1ccccc1)=N2	none
O=C(NCC(=O)N(CCc1ccccc1)C(C(=O)NC1CCCCC1)c1ccncc1)c1ccco1 (centres undefined)	none
CN(CC(=O)NCc1ccco1)S(=O)(=O)c1cccc2cccnc12	none (no result: SKBR3 24h inh)
CS(=O)(=O)c1ncc(Cl)c(C(=O)Nc2ccc(N3CCOCC3)cc2)n1	HER2 expr 66K -1.6
Cc1cc(NC(=O)CCC2CCCC2)no1	none (no result: HER2 expr 66K)
O=S1(=O)C=C(Sc2nc3ccccc3s2)c2ccccc21	HER2 expr 66K -18, SKBR3 24h inh 22
O=C(CSCc1ccc(Cl)cc1)c1ccco1	none
CCC(C)c1ccc(O)c(N)c1 (centres undefined)	Ec RNAP inh 28
COc1ccc(-c2nnc(SCC#CCO)o2)cc1OC	none
CCOc1ccc(S(=O)(=O)N2CCN(c3ccc(OC)cc3)CC2)c2cccnc12	none
O=C(O)CN1C(=O)CC(Cc2ccc(Cl)cc2)C1=O (centres undefined)	HER2 expr 66K -20
Cc1ccc(-c2noc(C3CCCN(C(=O)c4ccc(F)cc4F)C3)n2)cc1 (centres undefined)	SKBR3 24h inh 42
O=C(Cc1cscn1)c1ccc(O)cc1O	HER2 expr 66K -18 (no result: AP ELISA ortho)
CC(C)(C)c1ccc(O)c(N)c1	Ec RNAP inh 24
Cc1ccc(S(=O)(=O)N2CCSC2c2ccco2)cc1 (centres undefined)	none (no result: SKBR3 24h inh)
O=C1NCCCC2c3cc(O)c4ccccc4c3OC12N1CCCCC1 (centres undefined)	SKBR3 24h inh 5.1
CCOc1ccc(S(=O)(=O)N2CCN(c3ccccc3)CC2)c2cccnc12	SKBR3 24h inh 42
CN(CC(=O)NC(=O)NCc1ccco1)Cc1nc2ccccc2c(=O)[nH]1	HER2 expr 66K -33 (no result: SKBR3 24h inh)
CCOC(=O)C1=C(N)OC2=C(C(=O)CC(C)(C)C2)C1c1ccco1 (centres undefined)	none
CC(C)(C)c1ccc(SCC(N)=O)cc1	none
O=C1NC2(CCCC2)N=C1c1ccc(Cl)cc1	none (no result: SKBR3 24h inh)
CC(C)c1[nH]nc2c1C(Cc1ccccc1)C(C#N)=C(N)O2 (centres undefined)	none
CC(C)c1ccc(O)c(N)c1	none
[N-]=[N+]=CC(=O)CCCN1C(=O)c2ccccc2C1=O	none
O=C(CN1C(=O)c2ccccc2S1(=O)=O)NCCSc1ccccc1	SKBR3 24h inh 44
CCc1nnc(NC=C2C(=O)OC(C)(C)OC2=O)s1	none
OCC#CCSc1nnc(-c2ccc(Br)cc2)o1	Ec RNAP inh 40 (no result: SKBR3 24h inh)
CC1(C)CC(=O)C2=C(C1)OC1=C(C(=O)CC(C)(C)C1)C2c1ccc(O)cc1O	HER2 expr 66K -0.6 (no result: SKBR3 24h inh)
CC1CC(C)CN(CC(=O)N2CCc3[nH]c4ccccc4c3C2)C1 (centres undefined)	SKBR3 24h inh 43
COc1ccc(Cc2c(O)nc(SC)n(C(C)=O)c2=O)cc1	Ec RNAP inh 25
CCCCC(CC)CNC(=O)c1cccs1 (centres undefined)	none
O=C(NCc1ccco1)C1CCN(S(=O)(=O)c2cccc3cccnc23)CC1	HER2 expr 66K -17 (no result: SKBR3 24h inh)
Cc1nc2nc(-c3ccco3)nn2c(C)c1Cl	HER2 expr 66K -8.6
O=C(Nc1ccc(N2CCOCC2)cc1)c1cnsn1	none
O=S(=O)(NCc1ccco1)c1cccc2cccnc12	HER2 expr 66K -16
